Most compounds without a hit are left out; they make up all but 3.9% or so of the library.
TMEM16A act: mouse TMEM16A channel activation, primary screen; Q8BHY3; AID 623877; B-score at 10 µM; HEK293 TMEM16A/YFP-H148Q/I152L, iodide quench fluorescence; stronger effect = lower value; actives 0.3% (n = 340,000);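 active = fluorescence-ratio B-score plate-corrected deviation score at least 3 library SD below zero, with starting fluorescence score within 5 deviations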;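 note: channel opened by trigger with iodide after compound preincubation; score built on the fluorescence ratio of max minus min over baseline; more negative score means more quench and so TMEM16A activation or potentiation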
TMEM16A inh: blocks the mouse calcium-activated chloride channel TMEM16A | Q8BHY3 | HEK293 TMEM16A/YFP iodide influx fluorescence, ionomycin | normalized B-score (activity score, 25-100; higher = stronger inhibition) at 10 µM | actives 1.2% (n = 310,000);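 active = ratio plate-corrected score three or more library SD toward inhibition, starting fluorescence score within five deviations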;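 note: score derived from kinetic fluorescence span divided by baseline fluorescence per well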
TAAR1 antagonist: antagonists of human TAAR1. Q96RJ0. actives 1.5% (n = 360,000). inhibition, % at 3 µM. CHO RD-HGA16 TAAR1, Fluo-8 calcium fluorescence, antagonist. AID 624466;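 active = inhibition above a per-plate cutoff, the mean inhibition of test compounds on that plate plus 3 SD, cut at about 49% in these data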
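System: CHO RD-HGA16 cells bearing hTAAR1. Reagent: EC80 β-phenethylamine stimulus. Schedule: seeding 17-24 h prior, 75-min 37 °C, 30-min RT dye loading. Signal: Fluo-8 intracellular calcium dye fluorescence, real-time kinetic reads. Read-out: % inhibition from peak post-agonist over basal fluorescence ratio. Benchmarks: vehicle wells and EC80 agonist wells. Replicates: n of 1.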
CRFR2-BP antag: antagonists of CRF-binding protein/CRF-R2 receptor complex | AID 588475 | inhibition, % at 11.8 µM | HEK293 CRF-R2/CRF-BP, CRF-induced calcium fluorescence | actives 0.59% (n = 350,000);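 active = inhibition of the ligand-induced calcium signal above about 50% at the single tested concentration, limit read from the data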
CRFR2-BP ag: agonists of human CRF-binding protein/CRF-R2 receptor complex; HEK293 CRF-R2/CRF-BP, calcium dye fluorescence (FLIPR); percent of saturating CRF peptide response; actives 0.46% (n = 350,000); activation, % at 13.2 µM;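 active = activation of at least 50%, plus an integration ratio under a set limit after plate pattern correction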
TAAR1 ag: agonists of human TAAR1. CHO RD-HGA16 TAAR1, Fluo-8 calcium fluorescence; vehicle wells 0%, saturating PEA agonist 100%. activation, % at 3 µM. actives 0.99% (n = 360,000);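 active = activation above the mean activation of all test compounds in the run plus 3 SD, cut at about 38% in these data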
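System: CHO-derived RD-HGA16 cells with stable Gα16 and human TAAR1 / Times: 17-24 h plating, Fluo-8 75 min 37 °C, 30 min RT / Technique: calcium-sensitive Fluo-8 signal, excitation 470-495, emission 515-575 nm / Measure: % activation relative to PEA EC100 response / Benchmarks: DMSO and PEA EC100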
A number is an active result.

`CCN(CC)c1nc(C=Cc2ccc(N(C)C)cc2)c2nccnc2n1` gave TAAR1 antagonist 62, CRFR2-BP antag inactive, CRFR2-BP ag 215 and TAAR1 ag 61.
`COC(=O)c1cccc(CSc2nc3ccccc3[nH]2)c1` gave TMEM16A act inactive, TMEM16A inh 25, TAAR1 antagonist inactive, CRFR2-BP antag inactive, CRFR2-BP ag inactive and TAAR1 ag inactive.
Screening COc1ccc(OC)c(/C=N\NC(=O)CSc2nnc(CCCc3ccc(OC)c(C)c3)o2)c1 returned TMEM16A act inactive, TMEM16A inh 100, TAAR1 antagonist inactive, CRFR2-BP antag inactive, CRFR2-BP ag inactive and TAAR1 ag inactive.
`N#CC(C(=O)C12CC3CC(CC(C3)C1)C2)c1nc2ccccc2[nH]1` (configuration not stated) gave TMEM16A act -9.49, TMEM16A inh inactive, TAAR1 antagonist inactive, CRFR2-BP antag inactive, CRFR2-BP ag inactive and TAAR1 ag inactive.
Screening COc1ccccc1-c1nnc(SCC(=O)Nc2cccnc2Cl)n1C returned TMEM16A act inactive, TAAR1 antagonist inactive, CRFR2-BP antag inactive, CRFR2-BP ag inactive and TAAR1 ag inactive.
Screening COc1ccc(CCNS(=O)(=O)CCNC(=O)c2ccccc2)cc1 returned TMEM16A act inactive, TMEM16A inh inactive, TAAR1 antagonist inactive, CRFR2-BP antag inactive, CRFR2-BP ag inactive and TAAR1 ag inactive.
COc1cccc(-c2ccc(C#N)c(SCC(=O)NCCc3cccc(Cl)c3)n2)c1 was read as TMEM16A act inactive, TMEM16A inh inactive, TAAR1 antagonist 72.1, CRFR2-BP antag inactive, CRFR2-BP ag inactive and TAAR1 ag inactive.
`CCOC(=O)c1ccc2c(c1)N(CC#N)C(=O)C(C)(C)O2` gave TMEM16A act inactive, TMEM16A inh 25, TAAR1 antagonist inactive, CRFR2-BP antag inactive, CRFR2-BP ag inactive and TAAR1 ag inactive.
COc1ccc(-c2nc(SCC(=O)N(CC(C)C)c3c(N)n(Cc4ccccc4)c(=O)[nH]c3=O)n[nH]2)cc1 was read as TMEM16A act inactive, TMEM16A inh inactive, TAAR1 antagonist inactive, CRFR2-BP antag inactive, CRFR2-BP ag inactive and TAAR1 ag inactive.
Screening C/[N+]([O-])=C\C1C(=O)CC(C)(C)CC1=O returned TMEM16A act inactive, TMEM16A inh inactive, TAAR1 antagonist inactive, CRFR2-BP antag 53.4, CRFR2-BP ag inactive and TAAR1 ag inactive.
COc1cc(CCC(=O)NNC(=O)c2ccc(C)cc2)cc(OC)c1OC was read as TMEM16A act inactive, TMEM16A inh inactive, TAAR1 antagonist inactive, CRFR2-BP antag inactive, CRFR2-BP ag inactive and TAAR1 ag inactive.
`Cc1cc(C)nc(-n2nc(C)cc2NC(=O)CN2CCCC(C)C2)n1` (configuration not stated) gave TMEM16A act inactive, TMEM16A inh inactive, TAAR1 antagonist inactive, CRFR2-BP antag inactive, CRFR2-BP ag inactive and TAAR1 ag inactive.
`CCOCCc1nn2c(=O)cc(CSCC(=O)Nc3ccccc3)nc2s1` gave TMEM16A act inactive, TMEM16A inh inactive, TAAR1 antagonist inactive, CRFR2-BP antag inactive, CRFR2-BP ag inactive and TAAR1 ag inactive.
`O=[N+]([O-])c1cccc(N(CC2CO2)S(=O)(=O)c2ccccc2)c1` (configuration not stated) gave TMEM16A act inactive, TMEM16A inh inactive, TAAR1 antagonist inactive, CRFR2-BP antag inactive, CRFR2-BP ag inactive and TAAR1 ag inactive.
`CC(C)Oc1ccc(C2CC(=O)N(c3cccc(/C=C/C(=O)O)c3)C2=O)cc1` (configuration not stated) gave TMEM16A act inactive, TMEM16A inh inactive, TAAR1 antagonist inactive, CRFR2-BP antag inactive, CRFR2-BP ag inactive and TAAR1 ag inactive.
N#C/C(=C/c1ccc(N2CCOCC2)o1)C(=O)Nc1ccccc1 was read as TMEM16A act inactive, TAAR1 antagonist inactive, CRFR2-BP antag inactive, CRFR2-BP ag 149 and TAAR1 ag 56.
Screening CN(C)S(=O)(=O)c1cccc(NC(=S)Nc2cc(Cl)cc(Cl)c2)c1 returned TMEM16A act inactive, TMEM16A inh 100, TAAR1 antagonist inactive, CRFR2-BP antag inactive, CRFR2-BP ag inactive and TAAR1 ag inactive.
O=C(OCC(=O)N1CCCCCC1)c1cc(S(=O)(=O)N2CCOCC2)ccc1F was read as TAAR1 antagonist inactive, CRFR2-BP antag inactive, CRFR2-BP ag inactive and TAAR1 ag inactive.
CCN(CC)C(=O)Oc1nnc(SC(C)C)n1-c1ccc(Cl)cc1 was read as TMEM16A act inactive, TMEM16A inh inactive, TAAR1 antagonist inactive, CRFR2-BP antag inactive, CRFR2-BP ag inactive and TAAR1 ag inactive.
Screening COc1ccc(NS(=O)(=O)c2ccc(N)cc2)nn1 returned TMEM16A inh inactive.
CCC1CCCCN1CCCNC(=O)c1cn(C)c2ccc(S(=O)(=O)N(C)C3CCCCC3)cc2c1=O (configuration not stated) was read as TMEM16A act inactive, TMEM16A inh inactive, TAAR1 antagonist inactive, CRFR2-BP antag 56, CRFR2-BP ag inactive and TAAR1 ag inactive.
`O=C(CCCN1C(=O)/C(=C\c2ccccc2)SC1=S)N1CCOCC1` gave TMEM16A act inactive, TAAR1 antagonist inactive, CRFR2-BP antag inactive, CRFR2-BP ag inactive and TAAR1 ag inactive.
`COc1ccc(-c2cc(C(F)(F)F)c3c(n2)sc2c(O)cc(=O)[nH]c23)c(OC)c1` gave TMEM16A act inactive, TMEM16A inh inactive, TAAR1 antagonist inactive, CRFR2-BP antag inactive, CRFR2-BP ag 80 and TAAR1 ag inactive.
Screening O=C(c1cc(C2CC2)nc2ccc(Br)cc12)N1N=C(C(F)F)CC1(O)C(F)F (configuration not stated) returned TMEM16A act inactive, TMEM16A inh 100, TAAR1 antagonist inactive, CRFR2-BP antag inactive, CRFR2-BP ag inactive and TAAR1 ag inactive.
Screening Cc1ccc2nc(/C(C#N)=C\c3ccc([N+](=O)[O-])o3)[nH]c2c1 returned TMEM16A act inactive, TMEM16A inh inactive, TAAR1 antagonist inactive, CRFR2-BP antag inactive, CRFR2-BP ag 55 and TAAR1 ag inactive.
For COC(=O)c1nn(-c2ccc(-c3ccccc3)cc2)cc1O the results were TMEM16A act inactive, TMEM16A inh inactive, TAAR1 antagonist 52.3, CRFR2-BP antag inactive, CRFR2-BP ag inactive and TAAR1 ag inactive.
For O=C(O)c1ccc(COc2ccccc2/C=C2\NC(=O)N(Cc3ccccc3)C2=O)cc1 the results were TMEM16A act inactive, TMEM16A inh inactive, TAAR1 antagonist inactive, CRFR2-BP antag inactive, CRFR2-BP ag inactive and TAAR1 ag inactive.
For CC1CN(C(=O)COC(=O)c2ccc(Cl)c(S(=O)(=O)N3CCCCC3)c2)CC(C)O1 (configuration not stated) the results were TMEM16A act inactive, TMEM16A inh inactive, TAAR1 antagonist inactive, CRFR2-BP antag inactive, CRFR2-BP ag inactive and TAAR1 ag inactive.
Screening CCN1C(=O)/C(=C/C=C2\C=CN(CC)c3ccccc32)SC1=S returned TMEM16A act inactive, TMEM16A inh inactive, TAAR1 antagonist inactive, CRFR2-BP antag 53, CRFR2-BP ag inactive and TAAR1 ag inactive.

Screening data as filed in PubChem BioAssay.
